Calpain2 inh: inhibitors of pig calpain II; purified calpain II, fluorogenic peptide substrate, 30 min; inhibition, % at 16 µM; 220,000 tested, 0.37% active; AID 1236;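 active means inhibition above about 50%, limit read from the data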
FXIa inh 1536: factor XIa (human) inhibition. P03951. purified FXIa, Boc-Glu-Ala-Arg-AMC fluorogenic substrate. inhibition, % at 5 µM. 220,000 tested, 0.14% active;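 active means inhibition of at least 40%; inactive means inhibition below 40%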;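 further: fluorescence of freed AMC excited at 355 nm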
Thrombin inh: thrombin (human) inhibition. P00734. AID 1046. 220,000 tested, 0.26% active. inhibition, % at 5 µM. alpha-thrombin, Boc-VPR-AMC fluorogenic substrate cleavage;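 active means inhibition at or above 40%; inactive means inhibition below 40%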
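Assay system: human alpha-thrombin enzyme. Reagent: Boc-VPR-AMC substrate, 15 µM final. Compound dosing: one concentration per compound, 5 µM, with 0.2% DMSO. Incubation: room-temperature reaction. Technique: AMC fluorescence, 355/460 nm. Measure: % inhibition relative to enzyme controls and enzyme-free blanks.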
KLK5 inh: kallikrein 5 (human) inhibition; 210,000 tested, 0.59% active; AID 873; recombinant hK5, fluorogenic AMC substrate cleavage; Q9Y337; inhibition, % at 5 µM;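 active means inhibition of 40% or more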
Furin inh: blocks human furin protease activity; 220,000 tested, 0.061% active; inhibition, % at 20 µM or 30 µM; P09958; AID 463115; purified furin, fluorogenic substrate cleavage; in the data active means inhibition above about 25%
FXIIa inh: factor XIIa (human) inhibition | inhibition, % at 5 µM | 220,000 tested, 0.3% active | AID 800 | P00748 | purified FXIIa, Boc-QGR-AMC fluorogenic substrate, 2 h; in the data active means inhibition above about 40%
Target sequence (P00748 20-372 limits assumed): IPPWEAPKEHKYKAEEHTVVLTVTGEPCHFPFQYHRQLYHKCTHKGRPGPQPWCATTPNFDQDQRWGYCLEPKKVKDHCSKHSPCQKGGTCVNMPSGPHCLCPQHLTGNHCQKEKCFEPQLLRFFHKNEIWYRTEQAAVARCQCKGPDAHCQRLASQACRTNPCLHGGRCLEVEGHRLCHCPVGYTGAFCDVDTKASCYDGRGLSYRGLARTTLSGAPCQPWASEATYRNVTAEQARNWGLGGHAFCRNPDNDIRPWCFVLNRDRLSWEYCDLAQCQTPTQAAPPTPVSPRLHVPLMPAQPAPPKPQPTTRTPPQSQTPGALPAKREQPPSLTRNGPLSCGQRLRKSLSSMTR
Target sequence (P00748 373-615 limits assumed): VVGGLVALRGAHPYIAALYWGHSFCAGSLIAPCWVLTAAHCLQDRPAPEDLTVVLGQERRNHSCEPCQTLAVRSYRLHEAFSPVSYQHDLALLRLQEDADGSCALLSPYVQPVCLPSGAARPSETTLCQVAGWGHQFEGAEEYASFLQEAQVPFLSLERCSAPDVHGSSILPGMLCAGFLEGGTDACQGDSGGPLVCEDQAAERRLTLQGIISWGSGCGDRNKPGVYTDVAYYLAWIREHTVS
Each line names hits and unclear results; the compound was inactive in the other large screens. Most compounds without a hit are left out; they make up all but 1.4% or so of the library.

CC1CCN(CC(=O)Nc2ccccc2C#N)CC1	Thrombin inh 42.5
C=CCn1c(Cc2cccs2)nnc1SCC(=O)NCc1ccco1	FXIa inh 1536 48
CCOC(=O)c1c(C)n(C)c2ccc(OC)c(NC(=O)CN3CCSCC3)c12	none
COc1cccc(CNc2ccc(F)c([N+](=O)[O-])c2)c1O	Calpain2 inh 83.6
CC(/C=N/NC(=O)c1cc(-c2cccn2C)n[nH]1)=C\c1ccccc1	FXIa inh 1536 52.5, KLK5 inh 57.3
O=c1c2c(-c3cccs3)csc2ncn1-n1cccc1	Calpain2 inh 81
CC(=O)Nc1cccc(C(=O)/C=C/c2ccc(C)cc2)c1	KLK5 inh 61
CCc1ccc(S(=O)(=O)NCc2cn3c(C)csc3n2)s1	Calpain2 inh 100.3
Oc1ccc2ccccc2c1C=NC12CN3CCN(CN(C3)C1)C2	KLK5 inh 44
CCOc1ccc(NC(=O)CN2C(=O)/C(=C3\SC(=S)N(C4CCS(=O)(=O)C4)C3=O)c3ccccc32)cc1 (stereo unspecified)	Calpain2 inh 63, FXIa inh 1536 53
COc1ccc(Cl)cc1S(=O)(=O)N1CCN(c2ccc(F)cc2)CC1	none
O=C(c1ccc(-c2ccccc2)cc1)N1CCC(C(=O)N2CCCC2)CC1	none
COc1cc(C(=O)O/N=C(\N)c2ccncc2)cc(OC)c1OC	none
COc1ccc(N2CCCn3c2nc2c3c(=O)n(Cc3ccc(C)cc3)c(=O)n2C)c(OC)c1	FXIIa inh 54
COc1ccccc1N1CCN(Cc2c[nH]c3ccccc23)CC1	none
Cc1nc(N2CCN(Cc3ccccc3)CC2)nc2c1C(=O)CC(c1ccco1)C2 (stereo unspecified)	none
CC1Oc2ccccc2C=C1C1/C(=C(/O)c2ccccc2)C(=O)C(=O)N1CCCN(C)C (stereo unspecified)	none
O=C(Nc1c(F)cccc1F)c1ccc(-n2cncn2)nc1	none
CC(CO)(CO)NCc1ccc(-c2ccccc2)cc1	Thrombin inh 46
COc1cc(C(N)=O)cc(Cl)c1OC	FXIIa inh 47
CCCCCCn1ccc(=N)cc1	none
CCN(CC)c1ccc(/C=C(\C#N)C(=O)NCc2ccco2)cc1	KLK5 inh 64
O=C(O)C(Cc1ccccc1)N1C(=O)/C(=C/c2ccccc2)SC1=S (stereo unspecified)	none
NS(=O)(=O)c1cc(C2(O)NC(=O)c3ccccc32)ccc1Cl (stereo unspecified)	none
Cc1ccc(-c2csc(NC(=O)c3ccc(S(=O)(=O)N4CCc5ccccc54)cc3)n2)cc1	none
O=[N+]([O-])c1ccccc1CNc1ccc(F)c(Cl)c1	none
O=[N+]([O-])c1nn(-c2cccc(Cl)c2)n(O)c1=NCc1cccnc1	KLK5 inh 75
Cn1cc(C(=O)c2ccc(Cl)cc2Cl)cc1C(=O)N/N=C(\N)COc1ccc(F)cc1	Thrombin inh 75.7
CCC(=O)Nc1nc(N)n(-c2ccccc2)n1	none
CCCCn1cnc2sc3c(c2c1=N)CCCC3	none
COC(=O)CCC(=O)Oc1ccc(OC(=O)CCC(=O)OC)cc1	none
O=C(NCc1ccco1)c1cnn2c(C(F)(F)F)cc(-c3cccs3)nc12	none
CCc1nnc(NC(=O)CSc2nnc(C3CCCCC3)n2-c2cccc(Cl)c2)s1	Furin inh 29
CCNc1ccc(C(=O)OC(C(=O)NC(N)=O)C(C)C)cc1[N+](=O)[O-] (stereo unspecified)	KLK5 inh 54.0
NC(=O)c1ccc(-n2nnnc2SCC(=O)Nc2ccccc2-c2ccccc2)cc1	Calpain2 inh 65
CCC(C)C(NC(=O)C1CCC(C)CC1)C(=O)NCc1cccnc1 (stereo unspecified)	Furin inh 29.4
Cc1nn(C(C)C(=O)NCCCc2ccccc2)c(=O)c2cc3occc3n12 (stereo unspecified)	none
Cc1cccc(N/C=C/C(=C(C#N)C#N)N(C)C)c1	Calpain2 inh 60
CNc1nc(-c2ccc3c(c2)CCN3C(=O)c2ccccc2C)cs1	none
COc1cc(COCC(O)CN2CCOCC2)cc(OC)c1OC (stereo unspecified)	FXIIa inh 45
CC1CCC2(CC1)NC(=O)N(CC(=O)NCc1cccs1)C2=O (stereo unspecified)	none
Cn1cc(CN2CCC(CO)CC2)c(-c2ccc(Oc3ccccc3)cc2)n1	none
CCOC(=O)Nc1ccc2c(c1)N(C(=O)CN(CC)CC)c1ccccc1C=C2	none
Cc1nc(NC(=O)COc2ccccc2)sc1C(=O)Nc1ccccc1	none
COc1cccc(NC(=O)Nc2cccnc2)c1	KLK5 inh 71, FXIIa inh 40
Cc1cccc(Nc2cc(=O)[nH]c(=O)[nH]2)c1C	FXIIa inh 45
COc1ccc(Cl)cc1NC(=S)NNC(=O)C1(C)CC1(Cl)Cl (stereo unspecified)	FXIIa inh 49
Cc1ccc(S(=O)(=O)ON2C(=O)c3ccccc3C2=O)c(C)c1	FXIa inh 1536 57, Thrombin inh 62, FXIIa inh 47
COc1cc(/C=C(/C#N)C(=O)c2c(C)[nH]c3ccccc23)ccc1OCC#N	KLK5 inh 42
O=C(NCc1ccccc1)c1sc(=S)n2c1[nH]c(=O)c1ccccc12	KLK5 inh 43
COc1ccccc1-c1c(C)oc2c(CN3CCN(CCO)CC3)c(O)ccc2c1=O	none
Cn1c(-c2cccc(Br)c2)cnc1NCc1cccnc1	none
O=C(COC(=O)Cn1cnc2ccccc2c1=O)Nc1cc(Cl)ccc1[N+](=O)[O-]	Thrombin inh 65
COc1ccc(CNC(=O)CN(Cc2ccc(C)cc2)S(=O)(=O)c2ccc(Cl)cc2)cc1	none
COc1ccc2cc(C3C(C#N)=C(N)OC(C)=C3C(C)=O)c(Cl)nc2c1 (stereo unspecified)	KLK5 inh 42
O=C(CN1C(=O)NC2(CCCCCCC2)C1=O)NCc1ccc2c(c1)OCO2	none
O=C(O)C(Cc1ccccc1)N1C(=O)/C(=C/c2cccc3ccccc23)SC1=S (stereo unspecified)	Calpain2 inh 56
Cc1cc(C)n2nc(S(=O)(=O)N(C)c3ccccc3)nc2n1	KLK5 inh 55
NC(=O)c1c(/N=C/c2cccnc2)sc2c1CCCC2	none
CC1(C)CC(=O)C2=C(C1)NC1=C(C(=O)c3ccccc31)C2c1cc([N+](=O)[O-])ccc1O (stereo unspecified)	none
CCCCOc1ccc(-c2ncc([N+](=O)[O-])cn2)cc1	none
O=C(COC(=O)c1cc(Cl)ccc1[N+](=O)[O-])NCc1ccc(Cl)cc1Cl	Calpain2 inh 57
COCC(=O)Nc1nc(-c2ccccc2)ns1	KLK5 inh 58
Cc1ccc(S(=O)(=O)n2nc(C)cc2C)cc1	KLK5 inh 43

From PubChem
